Tested on: U2OS
Assay: Multiplex assay against U2OS
Type: toxicity, cell-based
Conditions: human
Outline: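 Phenotypes for tubulin, mitochondrial mass and membrane permeability are expressed as per cents of healthy-nucleus cells. Cells were stained live at seeding with Hoechst33342, BioTracker Green Microtubule Cytoskeleton Dye, MitoTracker Red and Annexin V Alexa Fluor 680, then imaged after compound addition on a CQ1 microscope at 37°C and 5% CO2. Machine-learning gating in CellPathfinder separated Hoechst high-intensity objects from normal cells, divided normal cells by nuclear state (healthy, pyknosed, fragmented) and divided pyknosed cells into mitotic or apoptotic.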

[1] = 12 h, 1 µM, compound concentration 1 uM, replicate 1
[2] = 12 h, 1 µM, compound concentration 1 uM, replicate 2
[3] = 12 h, 10 µM, compound concentration 10 uM, replicate 1
[4] = 12 h, 10 µM, compound concentration 10 uM, replicate 2
[5] = 24 h, 1 µM, compound concentration 1 uM, replicate 1
[6] = 24 h, 1 µM, compound concentration 1 uM, replicate 2
[7] = 24 h, 10 µM, compound concentration 10 uM, replicate 1
[8] = 24 h, 10 µM, compound concentration 10 uM, replicate 2

CN(C)C/C=C/C(=O)Nc1cc2c(Nc3ccc(F)c(Cl)c3)ncnc2cc1O[C@H]1CCOC1.O=C(O)/C=C\C(=O)O.O=C(O)/C=C\C(=O)O [AFATINIB DIMALEATE]
Population Apoptotic (%) [1]: 56% | Population Fragmented Nuclei (%) [1]: 4% | Population Healthy Nuclei (%) [1]: 85% | Population Hoechst High Intensity Objects (%) [1]: 3% | Population Membrane Permeable-Phenotype (%) [1]: 20% | Population Mitochondria Different-Phenotype (%) [1]: 8% | Population Mitotic Cells (%) [1]: 43% | Population Normal (%) [1]: 96% | Population Pyknosed Nuclei (%) [1]: 10% | Population Tubulin-Different-Phenotype (%) [1]: 18% | Population Apoptotic (%) [2]: 37% | Population Fragmented Nuclei (%) [2]: 7% | Population Healthy Nuclei (%) [2]: 86% | Population Hoechst High Intensity Objects (%) [2]: 11% | Population Membrane Permeable-Phenotype (%) [2]: 14% | Population Mitochondria Different-Phenotype (%) [2]: 18% | Population Mitotic Cells (%) [2]: 62% | Population Normal (%) [2]: 88% | Population Pyknosed Nuclei (%) [2]: 6% | Population Tubulin-Different-Phenotype (%) [2]: 24% | Population Apoptotic (%) [3]: 62% | Population Healthy Nuclei (%) [3]: 56% | Population Hoechst High Intensity Objects (%) [3]: 2% | Population Membrane Permeable-Phenotype (%) [3]: 25% | Population Mitochondria Different-Phenotype (%) [3]: 37% | Population Mitotic Cells (%) [3]: 37% | Population Normal (%) [3]: 97% | Population Pyknosed Nuclei (%) [3]: 26% | Population Tubulin-Different-Phenotype (%) [3]: 89% | Population Apoptotic (%) [4]: 68% | Population Fragmented Nuclei (%) [4]: 16% | Population Healthy Nuclei (%) [4]: 47% | Population Hoechst High Intensity Objects (%) [4]: 13% | Population Membrane Permeable-Phenotype (%) [4]: 18% | Population Mitochondria Different-Phenotype (%) [4]: 62% | Population Mitotic Cells (%) [4]: 31% | Population Normal (%) [4]: 86% | Population Pyknosed Nuclei (%) [4]: 35% | Population Tubulin-Different-Phenotype (%) [4]: 86% | Population Apoptotic (%) [5]: 72% | Population Fragmented Nuclei (%) [5]: 6% | Population Healthy Nuclei (%) [5]: 85% | Population Hoechst High Intensity Objects (%) [5]: 1% | Population Membrane Permeable-Phenotype (%) [5]: 16% | Population Mitochondria Different-Phenotype (%) [5]: 10% | Population Mitotic Cells (%) [5]: 27% | Population Normal (%) [5]: 98% | Population Pyknosed Nuclei (%) [5]: 8% | Population Tubulin-Different-Phenotype (%) [5]: 20% | Population Apoptotic (%) [6]: 75% | Population Fragmented Nuclei (%) [6]: 7% | Population Healthy Nuclei (%) [6]: 87% | Population Hoechst High Intensity Objects (%) [6]: 10% | Population Membrane Permeable-Phenotype (%) [6]: 15% | Population Mitochondria Different-Phenotype (%) [6]: 21% | Population Mitotic Cells (%) [6]: 25% | Population Normal (%) [6]: 89% | Population Pyknosed Nuclei (%) [6]: 5% | Population Tubulin-Different-Phenotype (%) [6]: 24% | Population Apoptotic (%) [7]: 81% | Population Fragmented Nuclei (%) [7]: 10% | Population Healthy Nuclei (%) [7]: 65% | Population Membrane Permeable-Phenotype (%) [7]: 26% | Population Mitochondria Different-Phenotype (%) [7]: 66% | Population Mitotic Cells (%) [7]: 18% | Population Pyknosed Nuclei (%) [7]: 24% | Population Tubulin-Different-Phenotype (%) [7]: 49% | Population Apoptotic (%) [8]: 93% | Population Fragmented Nuclei (%) [8]: 22% | Population Healthy Nuclei (%) [8]: 41% | Population Hoechst High Intensity Objects (%) [8]: 8% | Population Membrane Permeable-Phenotype (%) [8]: 29% | Population Mitochondria Different-Phenotype (%) [8]: 72% | Population Mitotic Cells (%) [8]: 6% | Population Normal (%) [8]: 91% | Population Pyknosed Nuclei (%) [8]: 36% | Population Tubulin-Different-Phenotype (%) [8]: 47%

CC(C)(C)c1cnc(CSc2cnc(NC(=O)C3CCNCC3)s2)o1 [BMS-387032]
Population Apoptotic (%) [1]: 26% | Population Fragmented Nuclei (%) [1]: 13% | Population Healthy Nuclei (%) [1]: 69% | Population Hoechst High Intensity Objects (%) [1]: 4% | Population Membrane Permeable-Phenotype (%) [1]: 15% | Population Mitochondria Different-Phenotype (%) [1]: 17% | Population Mitotic Cells (%) [1]: 73% | Population Normal (%) [1]: 95% | Population Pyknosed Nuclei (%) [1]: 16% | Population Tubulin-Different-Phenotype (%) [1]: 39% | Total Cell Count [1]: 140 | Population Apoptotic (%) [2]: 14% | Population Fragmented Nuclei (%) [2]: 11% | Population Healthy Nuclei (%) [2]: 80% | Population Hoechst High Intensity Objects (%) [2]: 15% | Population Membrane Permeable-Phenotype (%) [2]: 21% | Population Mitochondria Different-Phenotype (%) [2]: 31% | Population Mitotic Cells (%) [2]: 85% | Population Normal (%) [2]: 84% | Population Pyknosed Nuclei (%) [2]: 7% | Population Tubulin-Different-Phenotype (%) [2]: 37% | Total Cell Count [2]: 143 | Population Apoptotic (%) [3]: 40% | Population Fragmented Nuclei (%) [3]: 18% | Population Healthy Nuclei (%) [3]: 61% | Population Hoechst High Intensity Objects (%) [3]: 3% | Population Membrane Permeable-Phenotype (%) [3]: 22% | Population Mitochondria Different-Phenotype (%) [3]: 26% | Population Mitotic Cells (%) [3]: 60% | Population Normal (%) [3]: 96% | Population Pyknosed Nuclei (%) [3]: 19% | Population Tubulin-Different-Phenotype (%) [3]: 31% | Total Cell Count [3]: 144 | Population Apoptotic (%) [4]: 18% | Population Fragmented Nuclei (%) [4]: 19% | Population Healthy Nuclei (%) [4]: 63% | Population Hoechst High Intensity Objects (%) [4]: 13% | Population Membrane Permeable-Phenotype (%) [4]: 10% | Population Mitochondria Different-Phenotype (%) [4]: 47% | Population Mitotic Cells (%) [4]: 81% | Population Normal (%) [4]: 86% | Population Pyknosed Nuclei (%) [4]: 17% | Population Tubulin-Different-Phenotype (%) [4]: 25% | Total Cell Count [4]: 109 | Population Apoptotic (%) [5]: 82% | Population Fragmented Nuclei (%) [5]: 13% | Population Healthy Nuclei (%) [5]: 75% | Population Hoechst High Intensity Objects (%) [5]: 5% | Population Membrane Permeable-Phenotype (%) [5]: 23% | Population Mitochondria Different-Phenotype (%) [5]: 34% | Population Mitotic Cells (%) [5]: 17% | Population Normal (%) [5]: 94% | Population Pyknosed Nuclei (%) [5]: 10% | Population Tubulin-Different-Phenotype (%) [5]: 38% | Total Cell Count [5]: 200 | Population Apoptotic (%) [6]: 55% | Population Fragmented Nuclei (%) [6]: 11% | Population Healthy Nuclei (%) [6]: 80% | Population Hoechst High Intensity Objects (%) [6]: 8% | Population Membrane Permeable-Phenotype (%) [6]: 22% | Population Mitochondria Different-Phenotype (%) [6]: 36% | Population Mitotic Cells (%) [6]: 44% | Population Normal (%) [6]: 91% | Population Pyknosed Nuclei (%) [6]: 8% | Population Tubulin-Different-Phenotype (%) [6]: 36% | Total Cell Count [6]: 166 | Population Apoptotic (%) [7]: 64% | Population Fragmented Nuclei (%) [7]: 22% | Population Healthy Nuclei (%) [7]: 45% | Population Hoechst High Intensity Objects (%) [7]: 9% | Population Membrane Permeable-Phenotype (%) [7]: 29% | Population Mitochondria Different-Phenotype (%) [7]: 43% | Population Mitotic Cells (%) [7]: 35% | Population Normal (%) [7]: 90% | Population Pyknosed Nuclei (%) [7]: 32% | Population Tubulin-Different-Phenotype (%) [7]: 41% | Total Cell Count [7]: 174 | Population Apoptotic (%) [8]: 78% | Population Fragmented Nuclei (%) [8]: 12% | Population Healthy Nuclei (%) [8]: 52% | Population Hoechst High Intensity Objects (%) [8]: 17% | Population Membrane Permeable-Phenotype (%) [8]: 24% | Population Mitochondria Different-Phenotype (%) [8]: 41% | Population Mitotic Cells (%) [8]: 21% | Population Normal (%) [8]: 82% | Population Pyknosed Nuclei (%) [8]: 34% | Population Tubulin-Different-Phenotype (%) [8]: 27% | Total Cell Count [8]: 118
